Here are results for 17 compounds from ChEMBL document CHEMBL1122022, “Catechol O-methyltransferase. 10. 5-Substituted 3-hydroxy-4-methoxybenzoic acids (isovanillic acids) and 5-substituted 3-hydroxy-4-methoxybenzaldehydes (isovanillins) as potential inhibitors” (J Med Chem, 1982).

Active and inactive are the calls of the source. No cut-off for these calls is given here.

Test [1] has as its target T1, Catechol O-methyltransferase (Rattus norvegicus) (UniProt P22734).
T1 sequence (whole entry): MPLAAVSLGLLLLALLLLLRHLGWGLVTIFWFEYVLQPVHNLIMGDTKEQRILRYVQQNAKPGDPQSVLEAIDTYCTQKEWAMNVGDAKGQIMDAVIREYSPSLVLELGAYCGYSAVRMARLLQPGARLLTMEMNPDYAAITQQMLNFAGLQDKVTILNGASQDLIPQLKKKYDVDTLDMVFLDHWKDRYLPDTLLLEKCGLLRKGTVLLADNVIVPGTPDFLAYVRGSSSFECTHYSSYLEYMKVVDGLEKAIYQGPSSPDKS
The test can be described thus: Ability to inhibit Catechol O-methyltransferase from rat liver at a concentration of 1 mM. Inhibition pattern was reported; Competitive kinetics. The essentials:
(§1)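 COMT purified from male Sprague–Dawley rat liver (180–200 g) through the calcium phosphate step, then reactivated before use by 40 min preincubation at 37 °C in pH 7.6 phosphate buffer with 4 mM DTT. Radiochemical assay: 3,4-dihydroxybenzoic acid variable (0.02–0.20 mM), SAM 0.2 mM plus 0.05 μCi SAM-¹⁴CH₃, Mg²⁺ 1 mM, DTT 4 mM, 100 mM phosphate pH 7.6. Inhibition pattern and Kis/Kii taken from double-reciprocal plots.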

Test [2] addresses T1, Catechol O-methyltransferase (Rattus norvegicus). The experiment in a line: Ability to inhibit Catechol O-methyltransferase from rat liver. kinetic inhibition Kis constant was reported. The essentials:
as §1

The target is the same in test [3]. The experiment in a line: Ability to inhibit Catechol O-methyltransferase from rat liver at a concentration of 1 mM. Inhibition pattern was reported; No inhibitory activity. The essentials: as §1
For test [4] the target is unchanged. The test can be described thus: Ability to inhibit Catechol O-methyltransferase from rat liver at a concentration of 1 mM. Inhibition pattern was reported; Noncompetitive kinetics. The essentials:
as §1

Test [5] has the same target. The experiment in a line: Ability to inhibit Catechol O-methyltransferase kinetic inhibition Kii constant was reported. The essentials:
as §1

Test [6] has the same target. The test can be described thus: Ability to inhibit Catechol O-methyltransferase kinetic inhibition Kis constant was reported. The method, boiled down:
as §1

For test [7] the target is unchanged. The experiment in a line: Ability to inhibit Catechol O-methyltransferase from rat liver. kinetic inhibition Kii constant was reported. The essentials: as §1
Test [8] has the same target. The experiment in a line: Ability to inhibit Catechol O-methyltransferase. Following kinetic inhibition constants Kii was reported. The method, boiled down: as §1
For test [9] the target is unchanged. The experiment in a line: Ability to inhibit Catechol O-methyltransferase. Following kinetic inhibition constants Kis was reported. The method, boiled down: as §1

For the compound `COc1c(O)cc(C(=O)O)cc1Cl`, in test [1], the inhibition entry is given as “Competitive kinetics”. The same compound returned a Kis in [2] of 394 µM.
On to `COc1ccc(C=O)cc1O`, for which the inhibition result in [3] is “inactive”.
In the case of `COc1c(O)cc(C=O)cc1F`, the inhibition entry in [4] is on record as “Noncompetitive kinetics”. In test [5], this compound had a Kii of 48.4 µM. Moreover, the Kis in [6] was 56.9 µM.
With `COc1c(O)cc(C(=O)O)cc1[N+](=O)[O-]`, the inhibition pattern entry in [4] is reported as “Noncompetitive kinetics”. This compound came in with a Kii in test [7] of 247 µM. In [2], this compound yielded a Kis of 50.2 µM.
`COc1c(O)cc(C=O)cc1Cl`: the inhibition pattern entry in test [4] is “Noncompetitive kinetics”. This compound also returned a Kii in [5] of 10.8 µM. The Kis in test [6] came to 31.6 µM.
With `COc1c(O)cc(C=O)cc1[N+](=O)[O-]`, the inhibition result in test [1] is reported as “Competitive kinetics”. The same compound had a Kis in test [6] of 0.7 µM.
For the compound `COc1ccc(C(=O)O)cc1O`, in [3], the inhibition result is “inactive”.
For the compound `CCOC(=S)Sc1cc(C=O)cc(O)c1OC`, the inhibition pattern result in [4] is listed as “Noncompetitive kinetics”. Further, in test [8], the Kii was 272 µM. In [9], this compound gave a Kis of 885 µM.
As for `COc1c(N)cc(C(=O)O)cc1O`, the inhibition entry in test [3] was “inactive”.
In the case of `COc1c(O)cc(C=O)cc1I`, the inhibition pattern result in [4] is “Noncompetitive kinetics”. In test [5], this compound registered a Kii of 56.6 µM. The same compound had a Kis in test [6] of 111 µM.
The corresponding values for `COc1c(O)cc(C=O)cc1Br` are “Noncompetitive kinetics”, 16.5 µM and 31.8 µM.
With `COc1c(O)cc(C(=O)O)cc1N(C)C`, the inhibition result in test [3] is “inactive”.
For `COc1cc(C(=O)O)cc(O)c1OC`, the inhibition pattern result in [4] is recorded as “Noncompetitive kinetics”. Moreover, the Kii in test [7] amounted to 521 µM. In addition, the Kis in test [2] came to 999 µM.
For the compound `COc1c(O)cc(C(=O)O)cc1I`, in test [3], the inhibition result was “inactive”.
As for `COc1c(O)cc(C(=O)O)cc1C#N`, in [4], the inhibition pattern entry is reported as “Noncompetitive kinetics”. In test [7], this compound displayed a Kii of 571 µM. Moreover, the Kis in [2] was 589 µM.
Turning to `COc1c(O)cc(C=O)cc1O`, in [4], the inhibition pattern entry is given as “Noncompetitive kinetics”. In test [5], the Kii came out at 16.1 µM. In addition, the Kis in test [6] amounted to 9.98 µM.
As for `COc1c(O)cc(C(=O)O)cc1Br`, in test [1], the inhibition result was “Competitive kinetics”. The same compound gave a Kis in test [2] of 340 µM.
